# Measured values published in ChEMBL document CHEMBL3621150, “Characterization of 2,4-Diamino-6-oxo-1,6-dihydropyrimidin-5-yl Ureido Based Inhibitors of Trypanosoma brucei FolD and Testing for Antiparasitic Activity” (J Med Chem, 2015).
# Active and inactive are the calls of the source. No cut-off for these calls is given here.
# Assays:
# [1] = Inhibition of Trypanosoma brucei FolD dehydrogenase activity assessed as formation of 5,10-CH=THF from 5,10-CH2-THF after 5 mins by spectrophotometric analysis
# How it was run: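 Recombinant T. brucei FolD from E. coli BL21 (DE3), Ni²⁺-affinity purified. Assay at 27 °C in 25 mM MOPS pH 7.3 with 30 mM 2-mercaptoethanol, 35 μM mTHF and 1 mM NADP⁺, started with NADP⁺. Reaction stopped at 5 min with an equal volume of 1 M HCl, product read at 350 nm (ε 24.9 mM⁻¹ cm⁻¹). Compounds from 10 mM DMSO stocks, first tested at 0–50–100 μM. Data fitted to a competitive model by linear regression.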
# THP-1 = assay: Cytotoxicity against macrophages differentiated from human THP1 cells assessed as cell viability after 72 hrs by MTT assay; format: cell-based; details: THP-1, 72 h
# How it was run: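 THP1-differentiated macrophages, 10⁵ cells/well, adhered overnight, then exposed to a compound concentration range for 72 h at 37 °C. MTT at 0.5 mg/mL added for 4 h in the dark, and formazan dissolved in isopropanol. Absorbance read at 570 nm with 660 nm background. Viability given relative to untreated cells, and IC₅₀ from linear regression.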
# [2] = test system: Trypanosoma brucei brucei; assay: Antiparasitic activity against bloodstream form of Trypanosoma brucei brucei 427 […] assessed as growth inhibition after 72 hrs by Alamar Blue assay; format: functional, organism-based
# [3] = Competitive inhibition of recombinant Leishmania major hexahistidine-tagged FolD dehydrogenase activity expressed in Escherichia coli by Michaelis-Menten plot analysis in presence of 5,10-CH2-THF
# [4] = Selectivity index, ratio of IC50 for macrophages differentiated from human THP1 cells to IC50 for bloodstream form of Trypanosoma brucei brucei 427; format: toxicity, cell-based, THP-1; details: read-out: Ratio IC50
# How it was run: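 Bloodstream-form T. b. brucei 427 in HMI-9 with 10% heat-inactivated FBS at 37 °C, 5% CO2: about 2,000 cells per well with serial drug dilutions for 72 h, then resazurin 45.5 μM for 4 h, fluorescence ex 528/em 590 nm. THP1-differentiated macrophages at 10⁵ cells/well: 72 h at 37 °C, MTT 4 h, A570 minus 660 nm versus untreated. Both IC50s by linear regression.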
# [5] = Competitive inhibition of Pseudomonas aeruginosa FolD dehydrogenase activity
# [6] = Trypanosoma brucei, 427, 72 h, read-out: IC50
IC50 [1] [µM],Ki [1] [µM],IC50 [2],Ki [5] [µM],"IC50 [2, 6] [µM]",Structure (SMILES),IC50 (THP-1) [µM],Ki [3] [µM],selectivity ratio [4],growth inhibition (GI) [2]
1,0.48,Not Active,,,Nc1nc(N)c(NC(=O)Nc2ccc(C(=O)N[C@@H](CCCC(=O)O)C(=O)O)cc2)c(=O)[nH]1,90,,,
1.1,0.54,Not Active,,,Nc1nc(N)c(NC(=O)Nc2ccc(C(=O)N[C@@H](Cc3ccccc3)C(=O)O)cc2)c(=O)[nH]1,94,,,
9.3,7.3,Not Active,,,Nc1nc(N)c(NC(=O)Nc2ccc(C(=O)N[C@@H](Cc3ccc(O)cc3)C(=O)O)cc2)c(=O)[nH]1,77,,,
20,8.5,,0.03,57,Nc1nc2c(c(=O)[nH]1)N1C(=O)N(c3ccc(C(=O)NC(CCC(=O)O)C(=O)O)cc3)CC1CN2 (stereo unspecified),103,0.105,1.8,
2.2,1.1,,,49,Nc1nc(N)c(NC(=O)Nc2ccc(C(=O)N[C@@H](CCC(=O)O)C(=O)O)cc2)c(=O)[nH]1,194,,4,
6.3,3.2,Not Active,,,C[C@H](NC(=O)c1ccc(NC(=O)Nc2c(N)nc(N)[nH]c2=O)cc1)C(=O)O,113,,,
,,,,0.0016,N=C(N)c1ccc(OCCCCCOc2ccc(C(=N)N)cc2)cc1 [PENTAMIDINE],,,,
,,,,,Cc1ccc(C(=O)Nc2ccc(S(=O)(=O)O)c3cc(S(=O)(=O)O)cc(S(=O)(=O)O)c23)cc1NC(=O)c1cccc(NC(=O)Nc2cccc(C(=O)Nc3cc(C(=O)Nc4ccc(S(=O)(=O)O)c5cc(S(=O)(=O)O)cc(S(=O)(=O)O)c45)ccc3C)c2)c1,,,,Active
250,,,,89,CCOC(=O)c1ccc(NC(=O)Nc2c(N)nc(N)[nH]c2=O)cc1,97,,1.1,
83,,,,74,Nc1nc(N)c(NC(=O)Nc2ccc(C(=O)O)cc2)c(=O)[nH]1,97,,1.3,
250,,,,92,CCOC(=O)CC[C@H](NC(=O)c1ccc(NC(=O)Nc2c(N)nc(N)[nH]c2=O)cc1)C(=O)OCC,205,,2.2,
213,168,Not Active,,,Nc1nc(N)c(NC(=O)Nc2ccc(C(=O)NCCCC(=O)O)cc2)c(=O)[nH]1,98,,,
